Experimental data: article PMC8266240 (Journal of Enzyme Inhibition and Medicinal Chemistry, 2021)
Peptide text beside a SMILES is read from it. * marks the point of attachment. Cbz = O=C(OCc1ccccc1)*; CH2F = FC*

test system: HeLa cells; assay: Effect of inhibitors/activators on 12A-induced vacuolization in HeLa cells; assay type: cell-based, human; settings: pre- or co-treated with 12A, 8 h
In short: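 HeLa cells, alone or with the vacuolization-inducing test compound, were exposed to modulators for 8 h: pan-caspase inhibitor Z-VAD-FMK, autophagy inhibitors 3-MA and LY294002, autophagy activator rapamycin, bafilomycin A1, cycloheximide, ERK1/2 inhibitor PD98059 and JNK inhibitor SP600125. Some inhibitors were given as a 2 h pre-treatment before the test compound. Vacuoles were assessed by microscopy imaging.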

Row | Compound | effect on 12A-induced vacuolization
1 | Cn1cnc(N)c2ncnc1-2 [3-methyladenine] | did not decrease
2 | CO/C1=C\C(C)=C\[C@@H](C)[C@@H](O)[C@@H](C)C/C(C)=C/C=C/[C@H](OC)[C@@H]([C@@H](C)[C@@H](O)[C@H](C)[C@@]2(O)C[C@@H](O)[C@H](C)[C@@H](C(C)C)O2)OC1=O [Baf-A1, Bafilomycin A1] | dramatically blocked the formation of vacuoles
3 | C[C@@H]1C[C@@H]([C@H](O)CC2CC(=O)NC(=O)C2)C(=O)[C@@H](C)C1 [CHX, Cycloheximide] | dramatically blocked the formation of vacuoles
4 | O=c1cc(N2CCOCC2)oc2c(-c3ccccc3)cccc12 [LY294002] | did not decrease
5 | COc1cccc(-c2cc(=O)c3ccccc3o2)c1N [PD98059] | significantly decreased
6 | Oc1c2ccccc2c2c3c(cccc13)N=N2 [SP600125] | significantly decreased
7 | COC(=O)C[C@H](NC(=O)[C@H](C)NC(=O)[C@@H](NC(=O)OCc1ccccc1)C(C)C)C(=O)CF [Z-VAD-FMK] (Cbz-Val-Ala-Asp(OMe)-CH2F) | not inhibited
8 | CO[C@H]1C[C@@H]2CC[C@@H](C)[C@@](O)(O2)C(=O)C(=O)N2CCCC[C@H]2C(=O)O[C@H]([C@H](C)C[C@@H]2CC[C@@H](O)[C@H](OC)C2)CC(=O)[C@H](C)/C=C(\C)[C@@H](O)[C@@H](OC)C(=O)[C@H](C)C[C@H](C)/C=C/C=C/C=C/1C [rapamycin] | failed to promote
